# In the library only some 2.4% were active in any assay of this set; here they are far more common.
# STEP block = STEP phosphatase inhibitors, primary screen, biochemical, fluorescence intensity, uHTS; Tyrosine-protein phosphatase non-receptor type 5 (Homo sapiens), P54829; 360,000 compounds, 0.25% hits; inhibition, % at 20 µM; AID 588621, 2011; recombinant STEP, OMFP fluorogenic substrate;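 active = inhibition at 20 µM, scaled per plate between control wells, above about 37%, limit read from the data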;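 note: 0% = DMSO with enzyme and substrate and 100% = substrate only without enzyme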
#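 Material: STEP (striatal-enriched tyrosine phosphatase) enzyme, cell-free | Medium: 50 mM Bis-Tris pH 6.0 with 2.5 mM DTT and 0.005% Tween 20 | Read-out: Percent inhibition scaled to no-enzyme and uninhibited-enzyme controls, plate-pattern corrected | Signal: Fluorescence read at 480 nm ex / 540 nm em | Times: 20 min reaction, room temperature, in the dark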
# NadD inh = inhibitors of S. aureus NadD, primary screen, biochemical, colorimetric, uHTS; Nicotinate-nucleotide adenylyltransferase NadD (Staphylococcus aureus N315); purified NadD enzyme, colorimetric absorbance read-out; inhibition, % at 20 µM; 360,000 compounds, 0.78% hits; AID 602399, 2012; in the data active = inhibition above about 26%
# DNMT1 inh = human DNMT1 methyltransferase inhibitors, primary screen, biochemical, molecular beacon, fluorescence, HinP1I cleavage, uHTS. DNA (cytosine-5)-methyltransferase 1 (Homo sapiens), P26358. inhibition (reported as % activation of signal), % at 10 µM. 360,000 compounds, 0.83% hits; in the data active = inhibition above about 50%
# Scp1 inh = Scp-1 phosphatase inhibitors, primary screen, biochemical, colorimetric, uHTS; 340,000 compounds, 0.88% hits; AID 493091, 2011; Carboxy-terminal domain RNA polymerase II polypeptide A small phosphatase 1 (Homo …; Recombinant Scp1, phosphopeptide, malachite green phosphate absorbance; inhibition, % at 20 µM;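 active = inhibition above about 50% at 20 µM, limit read from the data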;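 note: plate controls were DMSO wells with enzyme for no effect and wells lacking enzyme for full effect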
# Target sequence (Q9GZU7 76-261 limits assumed): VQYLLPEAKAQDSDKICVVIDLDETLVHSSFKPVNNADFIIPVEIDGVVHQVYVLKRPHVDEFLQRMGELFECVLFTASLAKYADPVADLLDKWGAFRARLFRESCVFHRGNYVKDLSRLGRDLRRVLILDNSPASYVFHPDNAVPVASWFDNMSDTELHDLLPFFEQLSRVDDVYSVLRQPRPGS
#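 assay system = SCP-1 phosphatase catalytic domain, residues 76-261 | buffer or medium = 50 mM Tris acetate pH 5.5, 0.005% Tween-20, 10 mM MgCl2 | incubation = enzyme reaction 45 min at room temperature, colour 5 min, stabilisation 30 min | signal = Phosphate-binding colour reagent, absorbance read at 630 nm | measure = % inhibition at 20 µM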
# SUMO1-SIM PPI = modulators of SUMO1 protein-protein interactions, primary screen, biochemical, uHTS; Small ubiquitin-related modifier 1 (Homo sapiens), P63165; SUMO1 binding to a labelled peptide, TR-FRET, 1 h; inhibition, % at 20 µM; 360,000 compounds, 0.33% hits; AID 602429, 2012; in the data active = inhibition above about 37%
# Target sequence (P63165 whole entry, looked up): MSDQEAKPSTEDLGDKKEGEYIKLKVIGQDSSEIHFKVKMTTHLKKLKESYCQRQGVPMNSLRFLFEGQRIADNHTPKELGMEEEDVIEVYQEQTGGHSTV
# LMPTP block = LMPTP phosphatase inhibitors, primary screen, biochemical, fluorescence intensity, uHTS. Low molecular weight phosphotyrosine protein phosphatase (Homo sapiens), P24666. recombinant LMPTP-A, OMFP fluorogenic substrate. inhibition, % at 20 µM. 360,000 compounds, 0.22% hits;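 active = compounds that cut the enzyme signal by at least half of the control window in the single-dose screen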;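 note: plate controls were DMSO wells with enzyme plus substrate for no effect and substrate without enzyme for full effect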
# Target sequence (P24666 whole entry, looked up): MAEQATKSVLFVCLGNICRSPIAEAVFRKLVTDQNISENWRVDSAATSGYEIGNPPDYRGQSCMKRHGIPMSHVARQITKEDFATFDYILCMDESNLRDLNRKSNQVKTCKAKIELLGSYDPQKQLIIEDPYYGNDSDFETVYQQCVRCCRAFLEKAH
#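 Assay system: LMPTP-A, protein tyrosine phosphatase of low molecular weight / Medium: pH 6.0 Bis-Tris buffer with DTT and Triton X-100 / Schedule: 50 min enzyme reaction at room temperature, protected from light / Measured by: endpoint fluorescence intensity from OMFP dephosphorylation / Read-out basis: % inhibition relative to no-enzyme and uninhibited control wells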
# Scp-1 conf = Scp-1 phosphatase inhibitors, retest, confirmation, biochemical, colorimetric, single concentration; shares compounds with Scp1 inh; recombinant SCP-1 catalytic domain, phosphate release, malachite green absorbance; inhibition, % at 20 µM; 2,500 compounds, 61% hits; AID 540281, 2011;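 note: plate controls were DMSO with enzyme for no effect and buffer wells lacking enzyme for full effect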
# MG interference = colorimetric readout interference by compounds, confirmation, artefact control for Scp-1 inhibitor project, biochemical, single concentration. shares compounds with Scp1 inh. Colorimetric interference counterscreen, malachite green absorbance 630 nm. apparent inhibition (interference), % at 20 µM. 2,500 tested, under 10 active. AID 540313, 2011;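 note: compounds added after enzyme reaction finished so only phosphate colour detection is probed; plate controls were DMSO wells with completed Scp-1 reaction for no effect and substrate wells lacking enzyme for full effect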
# Scp-1 Tm shift = Scp-1 binding by thermal shift, confirmation, orthogonal assay for Scp-1 inhibitor project, biophysical, differential scanning fluorimetry | shares compounds with Scp1 inh | Recombinant SCP1, Sypro Orange thermal shift Tm | thermal shift relative to vanadate control, % at 40 µM | 1,500 compounds, 25% hits | AID 540329, 2011;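 active = substances whose mean melting-temperature shift, as a percentage of the reference inhibitor's shift, reaches about 5.3%, limit read from the data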;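 note: 0% = Tm of DMSO wells and 100% = Tm with sodium orthovanadate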
# An asterisk follows results filed as active; . = no result given.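 Rule for the calls, unless noted: active = inhibition of at least 30% at 20 µM; inactive = the rest.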
SMILES,STEP block,NadD inh,DNMT1 inh,Scp1 inh,SUMO1-SIM PPI,LMPTP block,Scp-1 conf,MG interference,Scp-1 Tm shift
CN1/C(=C/c2cccc[n+]2CCO)Sc2ccccc21,0,15,3,103*,-18,-1,18,-7,.
O=C(Cn1cc(/C=N/O)c2ccccc21)N1CCOCC1,-2,6,-2,-6,-3,1,.,.,.
CN(C)C(=O)c1ccc(OCC(F)(F)F)nc1,-2,6,3,79*,-1,-1,-9,-15,.
O=C(N/N=C/c1ccc(OC(=O)c2cccs2)cc1)c1ccc(F)cc1,14,0,28,70*,-3,28,64*,-15,-29
CCN(CC(=O)NC1CCCCC1)S(=O)(=O)c1ccc(Cl)cc1,1,3,4,63*,1,1,-8,-6,.
Clc1ccc(OCc2nn3c(-c4ccco4)nnc3s2)c(Cl)c1,4,8,39,81*,0,32,70*,-11,2
NC1=NC(=O)CC(C(=O)NCc2ccccc2)S1 (centres undefined),0,-6,2,1,-3,-1,.,.,.
CC(=O)c1sc2nc(-c3cccs3)ccc2c1N,12,19,-16,-13,-13,2,.,.,.
COc1cccc2cc(C(=O)Nc3ccc(F)cc3)c(=Nc3ccc(C(=O)O)cc3)oc12,-2,6,10,102*,22,35,23,-17,.
O=C(Cc1ccc(F)cc1)NC1CCCCCC1,-1,0,1,-2,2,1,.,.,.
Cc1cc2ncn(S(=O)(=O)c3ccc(S(=O)(=O)N4CCCCCC4)cc3)c2cc1C,-1,3,1,7,-3,1,.,.,.
COc1ccc(/C=C/C(=O)NCC2COc3ccccc3O2)cc1OC (centres undefined),1,-2,-3,-5,-6,1,.,.,.
O=C(O)C(Cc1cn[nH]n1)=NO,2,-5,1,57*,-5,-1,-12,-11,.
O=C(O)COn1c(-c2ccccc2)nc2ccc(Cl)cc21,0,-4,2,-10,4,-1,.,.,.
COc1ccc(CNC(=O)CSc2nnc3c(n2)[nH]c2ccc(F)cc23)cc1,17,0,23,62*,4,12,31*,-12,-2
Cc1cc(=O)oc2cc(OCC(=O)N3c4ccccc4NC(=O)C3(C)C)ccc12,-2,2,24,62*,3,6,42*,-22,-12
Cc1ccc(-n2nnc3c(=O)n(CC(=O)NCc4ccccc4)cnc32)cc1,33,2,26,93*,24,28,86*,-2,-10
Cc1c(NC(=O)CN2C(=O)NC(C)(c3ccccc3)C2=O)c(=O)n(-c2ccccc2)n1C (centres undefined),2,-3,0,1,-2,0,-16,-19,.

# Compound activity as filed in PubChem.
